High-throughput results: PubChem, Sanford-Burnham Center for Chemical Genomics
This is a sample that favours compounds with a hit; in the whole collection about 1.3% have one here.
PfGluPho inh: PfG6PD (Plasmodium falciparum) enzyme inhibition; inhibition, % at 20 µM; 0.78% of 350,000 active; AID 504690; PfGluPho enzyme, NADPH resazurin-diaphorase fluorescence;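 active = inhibition reaching at least a set limit at 20 µM in the primary screen, cut at about 59% in these data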;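 note: 0% = DMSO wells with substrate and 100% = DMSO wells lacking glucose-6-phosphate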
G6PDH CS: counter-screen for G6PDH assay hits: L. mesenteroides G6PDH inhibition | Purified L. mesenteroides G6PDH, diaphorase/resazurin coupled fluorescence, 45 min | inhibition, % at 5 µM | 0.12% of 200,000 active | AID 1020; in the data active = inhibition above about 50%
Diaph act CS: counter-screen for diaphorase-based assays: diaphorase activators and chemical reducers | Diaphorase/resazurin coupled assay, resorufin fluorescence, 16 min; stronger effect = higher value; 1 = vehicle wells, 0 = NADH-free wells | activation factor at 20 µM | 0.005% of 190,000 active | AID 1229;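 active = diaphorase activity raised at least twofold by the compound at 20 µM; inactive = activation factor below 2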
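Test system: Clostridium kluyveri diaphorase, purified enzyme. Buffer or medium: 50 mM HEPES pH 7.4 buffer plus MgCl2 and Tween 20. Also added: 0.114 mM NADH and 0.1 mM resazurin, final amounts. Dosing: compound 20 µM once, DMSO 1%. Schedule: 16 min enzyme reaction, ambient temperature. Detection: fluorescence of resorufin, 544 nm excitation, 590 nm emission.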
Diaphorase inh: diaphorase inhibition or chemical oxidation counter-screen; diaphorase resazurin-to-resorufin fluorescence, NADH, 16 min; bacterial (C. kluyveri) enzyme, not human; inhibition, % at 20 µM; 0.69% of 190,000 active;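 active = primary screen inhibition at 20 µM above a set limit, cut at about 50% in these data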;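 note: plate controls were DMSO with full reaction for no effect and wells lacking NADH for full effect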
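Assay system – diaphorase enzyme from Clostridium kluyveri · Amount – diaphorase 0.14 U/mL (working solution) · Times – reaction incubation of 16 min at room temperature · Controls – No-NADH positive control and DMSO neutral control · Signal – resorufin fluorescence 544/590 nm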
HKDC1 inh: blocks human hexokinase HKDC1 activity; Q2TB90; recombinant HKDC1, G6PDH/diaphorase resazurin coupled fluorescence; inhibition, % at 20 µM; 0.16% of 340,000 active; AID 493160;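 active = inhibition above about 35% when tested at 20 µM, limit read from the data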;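 note: plate controls were DMSO wells with enzyme for no effect and DMSO wells lacking enzyme for full effect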
Target sequence (Q2TB90 whole entry, looked up): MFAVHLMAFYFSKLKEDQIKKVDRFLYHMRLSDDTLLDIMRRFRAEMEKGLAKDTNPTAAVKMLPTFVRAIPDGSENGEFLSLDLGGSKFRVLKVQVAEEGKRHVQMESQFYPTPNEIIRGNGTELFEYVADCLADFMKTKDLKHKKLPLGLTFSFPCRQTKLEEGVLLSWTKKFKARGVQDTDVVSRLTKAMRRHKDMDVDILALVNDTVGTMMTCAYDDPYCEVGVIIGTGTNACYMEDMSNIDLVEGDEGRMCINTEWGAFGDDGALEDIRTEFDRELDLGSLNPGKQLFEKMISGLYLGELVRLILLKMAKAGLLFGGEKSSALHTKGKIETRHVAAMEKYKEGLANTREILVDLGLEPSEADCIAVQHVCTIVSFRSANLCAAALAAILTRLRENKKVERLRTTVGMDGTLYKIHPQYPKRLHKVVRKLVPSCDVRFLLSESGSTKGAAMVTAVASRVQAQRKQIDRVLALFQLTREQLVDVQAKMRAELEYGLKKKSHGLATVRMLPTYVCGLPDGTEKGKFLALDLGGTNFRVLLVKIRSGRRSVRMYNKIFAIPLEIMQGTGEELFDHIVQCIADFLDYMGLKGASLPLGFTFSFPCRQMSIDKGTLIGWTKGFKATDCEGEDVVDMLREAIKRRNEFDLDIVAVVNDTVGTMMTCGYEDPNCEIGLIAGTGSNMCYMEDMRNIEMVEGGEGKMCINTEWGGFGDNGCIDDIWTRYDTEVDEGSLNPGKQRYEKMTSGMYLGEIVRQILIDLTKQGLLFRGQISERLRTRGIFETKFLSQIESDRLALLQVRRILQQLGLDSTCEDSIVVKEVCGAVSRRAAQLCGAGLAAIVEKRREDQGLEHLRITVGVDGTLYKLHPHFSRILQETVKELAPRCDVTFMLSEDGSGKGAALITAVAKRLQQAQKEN
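Assay system: recombinant HKDC1 hexokinase; detection: coupled resazurin fluorescence, excitation 525 nm, emission 613 nm; benchmarks: DMSO-plus-enzyme-mix negative control, buffer-substituted positive control; compound dosing: single 20 µM dose; schedule: 90 min at room temperature in dark; also added: glucose plus 1 mM ATP as hexokinase substrates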
PfG6PD confirm: confirmation of Plasmodium falciparum G6PD inhibitors. recombinant PfGluPho, NADPH-diaphorase-resazurin fluorescence. shares compounds with PfGluPho inh. inhibition, % at 20 µM. 34% of 2,400 active;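 active = inhibition of at least 50% at 20 µM in any single replicate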;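 note: 0% = DMSO with substrate and 100% = DMSO lacking glucose-6-phosphate substrate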
Diaphorase 10uM: inhibits diaphorase or oxidizes, flagging false PfG6PD hits | inhibition, % at 20 µM | shares compounds with PfGluPho inh | diaphorase-coupled resazurin reduction, fluorescence, NADPH 10 uM | 39% of 820 active | AID 504862;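 active = average inhibition reaching 50% or more with the compound at 20 µM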;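 note: resorufin red fluorescence formed as diaphorase reduces resazurin using NADPH; 0% = DMSO with enzyme and 100% = DMSO without enzyme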
Diaph ctr 30uM: counter-screen for P. falciparum G6PD inhibitors: diaphorase inhibitors, oxidizers; 29% of 820 active; Diaphorase/resazurin coupled assay, resorufin fluorescence, 30 uM NADPH; inhibition, % at 20 µM; shares compounds with PfGluPho inh;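 active = inhibition averaging 50% or more, tested at 20 µM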;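 note: 0% = DMSO with enzyme and 100% = DMSO wells lacking diaphorase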
* marks the source's active call; other numbers are inactive results; / = no result shown.

SMILES	PfGluPho inh	G6PDH CS	Diaph act CS	Diaphorase inh	HKDC1 inh	PfG6PD confirm	Diaphorase 10uM	Diaph ctr 30uM
O=C1C(=O)c2ccccc2-c2ccccc21	116.8*	53.4*	0.8	24.2	30.8	97.0*	88.4*	89.7*
COc1ccc2c(c1O)-c1c(OC)c(OC)cc3c1[C@H](C2)N(C)CC3	-7.0	/	/	/	1.4	/	/	/
N#CC1c2ccccc2C=CN1C(=O)c1ccc(N(CCCl)CCCl)cc1 (centres undefined)	2.1	/	/	/	/	/	/	/
Cc1ccc(Cc2c(C)nc3nc(SCC(=O)N4CCC5(CC4)OCCO5)nn3c2C)cc1	-2.9	2.7	0.9	10.1	-1.8	/	/	/
CC(C#N)CCC#N (centres undefined)	4.2	/	/	/	-5.5	/	/	/
CCn1c(C)c(C(=O)Nc2ccc(OC)cc2)c2cc(OC)ccc21	66.3*	/	/	/	-0.3	25.5	/	/
Oc1ccc(O)c2c1C1(Cl)C(Cl)=C(Cl)C2(Cl)C1(Cl)Cl	73.3*	/	/	/	-1.8	12.4	/	/
c1ccc(-c2nc(N3CCOCC3)s[n+]2-c2ccccc2)cc1	59.1*	-1.1	0.9	5.5	-12.1	72.8*	-23.7	-24.9
CCOP(=O)(OCC)C(O)c1ccc(OC)cc1 (centres undefined)	-6.0	/	/	/	-0.8	/	/	/
O=C(C(=O)N1CCOCC1)c1cn(Cc2c(F)cccc2Cl)c2ccccc12	1.0	7.6	1	1.5	-0.9	/	/	/
O=C1NC(=O)N(c2ccc3c(c2)OCO3)C(=O)/C1=C/c1ccsc1	28.4	-0.1	0.9	14.8	-7.6	/	/	/
Oc1ccccc1Cl	4.5	/	/	/	-2.7	/	/	/
O=C(CCCCCn1c(=S)[nH]c2ccccc2c1=O)N1CCC2(CC1)OCCO2	5.0	3.6	0.8	20.2	0.4	/	/	/
CC1=NN=C(c2ccc(N)cc2)c2cc3c(cc2C1)OCO3	44.2	/	/	/	14.5	9.3	/	/
COc1ccc(OC)c(N2C(=O)NC(=O)/C(=C/c3ccc([N+](=O)[O-])s3)C2=O)c1	62.4*	16.3	0.6	41.0	6.2	38.3	/	/
CCCC1CCCCC12C(=O)NC(=O)NC2=O (centres undefined)	-11.0	/	/	/	-0.2	/	/	/
COC(=O)C1=C(c2ccc3ccccc3c2)C[C@@H]2CC[C@H]1N2C(=O)NC1CCCCC1	9.4	/	/	/	-0.3	/	/	/
C=C1C(=O)O[C@@H]2C[C@@H](C)[C@@H]3C=CC(=O)[C@@]3(C)[C@@H](OC(=O)CC(=O)O[C@H]3[C@@H]4C(=C)C(=O)O[C@@H]4C[C@@H](C)[C@@H]4C=CC(=O)[C@]43C)[C@H]12	68.2*	/	/	/	16.2	55.9*	-6.4	-2.9
C[C@H]1CC[C@H]2NCCN[C@H]2C1	-14.4	/	/	/	-5.7	/	/	/
CSCCC(N=Cc1c(O)n(-c2ccc(Cl)cc2)c(=O)[nH]c1=O)C(=O)OC(C)(C)C (centres undefined)	-0.8	1.2	0.9	5.0	-0.2	/	/	/
CCN1C(=O)/C(=C\c2ccc([N+](=O)[O-])s2)C(=O)NC1=S	/	-1.3	0.5	49.9	/	/	/	/
COC(=O)C1=C(c2cc3ccccc3s2)C[C@@H]2CC[C@H]1N2C(=O)NCCCOC(C)C	-5.4	/	/	/	1.1	/	/	/
CN(C)c1ccc(C=C2C(=O)NC(=S)NC2=O)cc1	68.8*	/	/	/	-4.2	41.0	/	/
O=S1(=O)N(Cc2ccc(F)cc2)CCCN1Cc1ccccc1Cl	1.6	/	/	/	-0.9	/	/	/
CCCCCCCCn1sccc1=O	91.6*	/	/	/	7.3	77.9*	-9.2	-9.1
SMILES	PfGluPho inh	G6PDH CS	Diaph act CS	Diaphorase inh	HKDC1 inh	PfG6PD confirm	Diaphorase 10uM	Diaph ctr 30uM
CCCC12CN3CCN(C1)CC(CCC)(C3)C2=O	-7.8	/	/	/	-1.5	/	/	/
O=C1Nc2ccc(Br)cc2C(c2ccc(Cl)cc2)=NC1O (centres undefined)	99.5*	/	/	/	4.8	75.1*	83.3*	66.8*
CCCC(=O)NC1=C(N2CC2)C(=O)C(NC(=O)CCC)=C(N2CC2)C1=O	81.2*	/	/	/	9.9	93.5*	84.9*	81.5*
CCCN1CCc2cccc3c2[C@H]1Cc1ccc(O)c(O)c1-3	86.2*	/	/	/	1.5	82.4*	28.1	10.7
Clc1ccc(-c2nc3ccc(Cl)cn3c2CN2CCOCC2)cc1	60.2*	10.0	1	-0.1	-4.7	32.5	/	/
C[C@]12CC[C@@H]3c4ccc(O)c(O)c4CC[C@H]3[C@@H]1CC[C@@H]2O	99.7*	34.4	0.3	69.8*	1.4	93.2*	8.4	22.7
OCCOCC#CCN1CCOCC1	0.7	0.0	0.8	18.6	-9.0	/	/	/
